From PubChem BioAssay
Shown are actives, neighbours in structure and some others; about 1.1% of the full set was active somewhere.
G6PDH CS – L. mesenteroides G6PDH inhibitors, counter-screen for G6PDH-coupled screening assays, biochemical, Leuconostoc mesenteroides enzyme; glucose-6-phosphate dehydrogenase [Leuconostoc mesenteroides]; Purified L. mesenteroides G6PDH, diaphorase/resazurin coupled fluorescence, 45 min; inhibition, % at 5 µM; 200,000 tested, 0.12% active; AID 1020, 2008; in the data active = inhibition above about 50%
Diaphorase act – compounds boosting diaphorase resazurin reduction – biochemical, uHTS, resorufin fluorescence, counter-screen for diaphorase-coupled primary assays, primary screen | Diaphorase/resazurin coupled assay, 16 min; active compounds read high; 1 = vehicle wells, 0 = NADH-free wells | activation factor at 20 µM | 190,000 tested, 0.005% active | AID 1229, 2008;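 active = diaphorase activity raised at least twofold by the compound at 20 µM; inactive = activation factor below 2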
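Material: bacterial diaphorase enzyme (C. kluyveri); amount: enzyme 0.07 U/mL final; reagent: NADH substrate 0.114 mM plus resazurin dye 0.1 mM, final; doses: single compound dose of 20 µM, 1% DMSO final; timing: 16 min enzyme reaction, ambient temperature; measured by: fluorescence of resorufin, 544 nm excitation, 590 nm emission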
PMI act – activators of human PMI, primary screen, biochemical, fluorescence intensity, near-Km mannose 6-phosphate; Mannose-6-phosphate isomerase (Homo sapiens), P34949; 190,000 tested, 0.005% active; AID 1214, 2008; purified human PMI, coupled resazurin fluorescence, 20 min; active compounds read high; 1 = vehicle control, 0 substrate-free wells; activation factor at 20 µM;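 active = activation factor of 2 or more at 20 µM, relative to plate controls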
Target sequence (P34949 whole entry, looked up): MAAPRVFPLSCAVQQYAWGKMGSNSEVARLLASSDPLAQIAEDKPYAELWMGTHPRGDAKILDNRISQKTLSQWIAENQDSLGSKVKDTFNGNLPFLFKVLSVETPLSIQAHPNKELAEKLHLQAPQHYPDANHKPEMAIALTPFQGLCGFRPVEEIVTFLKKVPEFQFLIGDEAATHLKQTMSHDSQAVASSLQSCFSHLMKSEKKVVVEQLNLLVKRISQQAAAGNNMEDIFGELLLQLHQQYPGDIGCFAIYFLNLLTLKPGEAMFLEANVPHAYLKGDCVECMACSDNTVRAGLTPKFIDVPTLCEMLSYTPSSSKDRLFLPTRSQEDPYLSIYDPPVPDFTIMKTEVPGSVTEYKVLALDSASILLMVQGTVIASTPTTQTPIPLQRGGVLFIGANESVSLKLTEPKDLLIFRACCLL
Diaphorase inh – diaphorase inhibitors and chemical oxidizers, primary screen, counter-screen for diaphorase-coupled primary assays, biochemical, uHTS, resorufin fluorescence; AID 1217, 2008; inhibition, % at 20 µM; diaphorase resazurin-to-resorufin fluorescence, NADH, 16 min; bacterial (C. kluyveri) enzyme, not human; 190,000 tested, 0.69% active;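 active = primary screen inhibition at 20 µM above a set limit, cut at about 50% in these data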;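 note: plate controls were DMSO with full reaction for no effect and wells lacking NADH for full effect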
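controls = No-NADH positive control and DMSO neutral control | system = Clostridium kluyveri diaphorase enzyme | timing = reaction incubation of 16 min at room temperature | signal = resorufin fluorescence 544/590 nm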
PMI act satM6P – human PMI activators, high substrate, primary screen, biochemical, fluorescence intensity, near-saturating mannose 6-phosphate | activation factor at 20 µM | coupled PMI enzyme assay, resazurin fluorescence, 20 min; active compounds read high; 1 = untreated enzyme, 0 = substrate-free blank | AID 1216, 2008 | 190,000 tested, 0.34% active;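 active = activation factor of 2 or more at 20 µM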
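assay system = human phosphomannose isomerase with PGI, G6PDH, diaphorase coupling enzymes | quantity = 15 ng/mL PMI | incubation = enzyme reaction with compound 20 min at room temperature | medium = HEPES pH 7.4 buffer with MgCl2 and Tween-20 | compound dosing = one concentration, 20 µM, in 1% DMSO | measured by = Diaphorase-driven resazurin-to-resorufin fluorescence, excitation 544, emission 590 nm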
An asterisk follows results filed as active.

SMILES	G6PDH CS	Diaphorase act	PMI act	Diaphorase inh	PMI act satM6P
O=C(COc1cccnc1[N+](=O)[O-])N1CCN(C(=O)c2ccco2)CC1	12	0.4	0.4	59*	0.9
CC[n+]1c(C)sc2cc(C)ccc21	8	0.5	0.2	54*	0.9
COc1cc(OC)c(OC)cc1CN1CCN(S(=O)(=O)c2ccc(NC(C)=O)cc2)CC1	32	0.5	0.9	52*	0.7
Oc1ccc(CN2CCC(Cc3ccccc3)CC2)c2cccnc12	29	0.4	0.7	62*	0.5
COCc1cc(N2CCOCC2)nc(SCc2ccc(Cl)cc2)n1	22	0.9	1.1	9	1
CC(=O)NC1=C(N(C)C2CCS(=O)(=O)C2)C(=O)c2ccccc2C1=O (stereo unspecified)	47	0.4	0.6	62*	0.6
COc1ccccc1NC(=S)NCc1ccc2c(c1)OCO2	6	0.8	0.9	18	0.9
CC(C)CSC1=NSC2=NC(=O)/C(=C\c3coc4ccccc4c3=O)C(=N)N12	8	0.7	1.6	32	2*
COc1ccnc(Oc2ccccc2)c1C(N)=O	18	0.8	0.8	24	0.9
COc1ccccc1OCC(=O)Nn1c(=S)[nH]c2ncccc2c1=O	-18	1	1	3	1
CN(C(=O)Nc1ccccc1)C1CCS(=O)(=O)C1 (stereo unspecified)	7	0.9	0.9	8	0.9
O=[N+]([O-])c1cccc(-c2csc(N/N=C/c3cccc(O)c3)n2)c1	3	0.8	1	20	0.9
COc1cc2[nH]c(=O)n(CCCC(=O)N3CC=C(c4ccccc4)CC3)c(=O)c2cc1OC	5	0.4	1	58*	1.1
CCC(=O)OCCNc1cc(Sc2nc3ccccc3s2)c2nonc2c1[N+](=O)[O-]	21	0.4	0.8	58*	1
S=c1[nH]nc(-c2ccco2)n1/N=C/c1ccccn1	-1	0.7	0.8	29	0.9
Cc1ccc(C)c(S(=O)(=O)N=Nc2c(O)[nH]c3ccccc23)c1	11	1.1	1.8	-10	2.1*
CCOC(=O)C1C(C)=C(Nc2ccc(OC)cc2)C(=O)N1c1ccc(OC)cc1 (stereo unspecified)	5	0.9	0.9	6	0.6
NC(N)=NS(=O)(=O)c1ccc(N/C=C\C(=O)c2ccncc2)cc1	18	1	1	-1	0.9
Cc1ccc(S(=O)(=O)NC(=O)NN2CCCCCC2)cc1	5	1	1.7	2	2*
CC(=O)Nc1ccc(OS(=O)(=O)c2ccc([N+](=O)[O-])cc2)cc1	14	0.9	1	8	0.9
CN(C(=O)CSc1nnc(-c2ccncc2)n1Cc1ccccc1)C1CCS(=O)(=O)C1 (stereo unspecified)	-4	0.9	1	11	1
Cc1ccc(-n2c(O)c(C=Nc3ccccc3-c3n[nH]c(=S)[nH]c3=O)c3ccccc3c2=O)cc1C	3	0.2	0.9	76*	0.8
OCc1ccc(O)c2ncccc12	53*	0.7	0.7	28	0.7
CNc1ccc(Br)cc(C(=O)/C=C/c2cccc(OC)c2OC)c1=O	25	0.4	1	59*	1
COc1cc([N+](=O)[O-])ccc1NC(=O)CC(C)C	2	0.9	1	15	0.9
N#Cc1cc2c(nc1S(=O)(=O)Cc1ccccc1)CCCC2	1	1.1	1.1	-12	1.1
